Assay results reported in ChEMBL document CHEMBL4177575 (Bioorg Med Chem, 2017).
Each block holds one molecule with its values, some of them ahead of it.

How the values were obtained:
[1] = tested on: A549; experiment: Cytotoxicity against human A549 cells assessed as reduction in cell viability incubated for 72 hrs by MTT assay; assay type: functional, cell-based; details: A549, 72 h
Outline: (§1)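 Cells grown in MEM with 10% FBS; about 4×10^3 cells per well, pre-incubated 24 h at 37 °C in 5% CO2, then exposed to compound for 72 h. Seven concentrations, threefold serial dilution from 100 ug/mL initial. MTT at 5 µg/mL terminal concentration for 4 h; formazan dissolved in DMSO, absorbance read at 492 nm against 630 nm reference. IC50 is the average of two determinations.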

[2] = tested on: HepG2; experiment: Cytotoxicity against human HepG2 cells assessed as reduction in cell viability incubated for 72 hrs by MTT assay; assay type: functional, cell-based; details: HepG2, 72 h; outline: as §1
[3] = tested on: MCF7; experiment: Cytotoxicity against human MCF7 cells assessed as reduction in cell viability incubated for 72 hrs by MTT assay; assay type: functional, cell-based; details: MCF7, 72 h; outline: as §1
[4] = tested on: PC-3; experiment: Cytotoxicity against human PC3 cells assessed as reduction in cell viability incubated for 72 hrs by MTT assay; assay type: functional, cell-based; details: PC-3, 72 h; outline: as §1
[5] = biological target: Vascular endothelial growth factor receptor 2 (Homo sapiens, UniProt P35968); experiment: Inhibition of VEGFR2 (unknown origin) incubated for 10 mins using FAM-labeled peptide and ATP by mobility shift assay
[6] = biological target: Serine/threonine-protein kinase B-raf (Homo sapiens, UniProt P15056); experiment: Inhibition of BRAF (unknown origin) incubated for 10 mins using FAM-labeled peptide and ATP by mobility shift assay
Sequence of Serine/threonine-protein kinase B-raf (P15056 whole entry): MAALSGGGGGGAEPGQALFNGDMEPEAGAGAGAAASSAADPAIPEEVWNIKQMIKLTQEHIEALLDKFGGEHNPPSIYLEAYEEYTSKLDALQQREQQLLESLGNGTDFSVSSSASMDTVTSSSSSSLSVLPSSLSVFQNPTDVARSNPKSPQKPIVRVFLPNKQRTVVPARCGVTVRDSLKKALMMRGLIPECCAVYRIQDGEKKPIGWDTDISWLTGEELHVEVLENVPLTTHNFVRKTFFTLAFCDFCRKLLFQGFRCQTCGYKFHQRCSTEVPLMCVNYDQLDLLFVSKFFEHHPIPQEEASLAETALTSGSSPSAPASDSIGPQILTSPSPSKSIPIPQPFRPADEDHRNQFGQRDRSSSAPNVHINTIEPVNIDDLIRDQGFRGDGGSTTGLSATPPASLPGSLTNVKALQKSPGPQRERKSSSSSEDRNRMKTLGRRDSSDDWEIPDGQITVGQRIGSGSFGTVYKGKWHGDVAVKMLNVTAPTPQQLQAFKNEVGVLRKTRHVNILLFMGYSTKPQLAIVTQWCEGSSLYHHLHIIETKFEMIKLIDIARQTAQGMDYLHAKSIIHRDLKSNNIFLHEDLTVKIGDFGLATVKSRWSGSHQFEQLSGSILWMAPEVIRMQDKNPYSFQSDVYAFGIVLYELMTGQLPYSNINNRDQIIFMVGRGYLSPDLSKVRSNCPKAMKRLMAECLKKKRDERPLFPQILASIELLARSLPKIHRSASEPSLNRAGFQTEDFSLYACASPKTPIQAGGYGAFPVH

Sequence of Vascular endothelial growth factor receptor 2 (P35968 whole entry): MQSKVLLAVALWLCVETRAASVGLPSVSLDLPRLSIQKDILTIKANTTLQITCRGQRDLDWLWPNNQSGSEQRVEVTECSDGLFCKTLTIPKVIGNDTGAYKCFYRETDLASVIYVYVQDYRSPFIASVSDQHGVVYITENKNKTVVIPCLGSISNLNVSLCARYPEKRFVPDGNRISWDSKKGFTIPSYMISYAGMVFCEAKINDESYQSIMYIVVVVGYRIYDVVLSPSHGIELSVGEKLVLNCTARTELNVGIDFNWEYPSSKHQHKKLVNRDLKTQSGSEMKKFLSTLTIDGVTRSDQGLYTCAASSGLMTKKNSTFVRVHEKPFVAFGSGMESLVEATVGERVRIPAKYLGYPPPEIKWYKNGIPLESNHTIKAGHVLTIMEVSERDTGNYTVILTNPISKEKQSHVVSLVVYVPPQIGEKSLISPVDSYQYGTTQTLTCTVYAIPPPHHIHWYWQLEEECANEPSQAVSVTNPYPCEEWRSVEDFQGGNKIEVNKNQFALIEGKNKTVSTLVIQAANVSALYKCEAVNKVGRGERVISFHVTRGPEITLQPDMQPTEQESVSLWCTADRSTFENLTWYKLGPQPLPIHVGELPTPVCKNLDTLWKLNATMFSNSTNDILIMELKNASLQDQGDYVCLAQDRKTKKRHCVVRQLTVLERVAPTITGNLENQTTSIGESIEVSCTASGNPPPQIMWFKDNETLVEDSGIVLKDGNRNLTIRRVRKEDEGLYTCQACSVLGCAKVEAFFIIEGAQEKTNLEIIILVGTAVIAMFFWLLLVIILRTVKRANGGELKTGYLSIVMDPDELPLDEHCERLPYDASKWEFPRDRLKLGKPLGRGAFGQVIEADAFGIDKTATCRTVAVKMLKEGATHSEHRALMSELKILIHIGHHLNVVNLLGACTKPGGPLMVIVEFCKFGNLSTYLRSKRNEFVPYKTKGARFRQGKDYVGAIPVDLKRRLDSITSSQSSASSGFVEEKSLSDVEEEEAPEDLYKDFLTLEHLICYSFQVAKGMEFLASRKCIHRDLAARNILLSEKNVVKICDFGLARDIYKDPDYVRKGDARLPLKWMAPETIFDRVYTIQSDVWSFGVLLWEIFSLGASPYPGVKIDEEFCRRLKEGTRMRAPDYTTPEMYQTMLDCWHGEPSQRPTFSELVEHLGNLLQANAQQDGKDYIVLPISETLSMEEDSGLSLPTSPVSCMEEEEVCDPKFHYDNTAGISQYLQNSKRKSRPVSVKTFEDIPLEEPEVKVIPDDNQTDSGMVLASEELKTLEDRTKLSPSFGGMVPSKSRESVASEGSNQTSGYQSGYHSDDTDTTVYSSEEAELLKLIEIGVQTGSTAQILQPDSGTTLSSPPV

SMILES: CNC(=O)c1cc(Oc2ccc(C3CC(c4ccc(Cl)cc4)=NN3)cc2)ccn1 (configuration not stated)
IC50 [1]: 20.5 µM
IC50 [2]: 10.9 µM
IC50 [3]: 15.3 µM

SMILES: CNC(=O)c1cc(Oc2ccc(C3=NNC(c4ccc(Cl)c(Cl)c4)C3)cc2)ccn1 (configuration not stated)
IC50 [1]: 10.7 µM
IC50 [2]: 14.4 µM
IC50 [4]: 36.2 µM

SMILES: CNC(=O)c1cc(Oc2ccc(C3=NNC(c4ccc([N+](=O)[O-])cc4)C3)cc2)ccn1 (configuration not stated)
IC50 [1]: 19.5 µM
IC50 [2]: > 50 µM
IC50 [4]: > 50 µM

SMILES: CNC(=O)c1cc(Oc2ccc(C3=NNC(c4ccc(OC)c(OC)c4OC)C3)cc2)ccn1 (configuration not stated)
IC50 [1]: 19 µM
IC50 [2]: 15.7 µM
IC50 [3]: 9.94 µM

SMILES: CNC(=O)c1cc(Oc2ccc(C3=NNC(c4cccc(Cl)c4Cl)C3)cc2)ccn1 (configuration not stated)
IC50 [1]: 12.1 µM
IC50 [2]: 4.99 µM

SMILES: CNC(=O)c1cc(Oc2ccc(C3=NNC(c4ccc(Cl)cc4Cl)C3)cc2)ccn1 (configuration not stated)
IC50 [1]: 6.93 µM
IC50 [4]: 7.3 µM

SMILES: CNC(=O)c1cc(Oc2ccc(C3=NNC(c4ccc(C#N)cc4)C3)cc2)ccn1 (configuration not stated)
IC50 [1]: 17.4 µM
IC50 [2]: 15 µM
IC50 [4]: 9.91 µM

SMILES: CNC(=O)c1cc(Oc2ccc(NC(=O)Nc3ccc(Cl)c(C(F)(F)F)c3)cc2)ccn1 [SORAFENIB]
IC50 [1]: 2.92 µM
IC50 [4]: 3.18 to 3.24 µM

SMILES: CNC(=O)c1cc(Oc2ccc(C3=NNC(c4ccc(F)cc4Cl)C3)cc2)ccn1 (configuration not stated)
IC50 [1]: 13.7 µM
IC50 [2]: 11.5 µM
IC50 [4]: 24.2 µM

SMILES: CNC(=O)c1cc(Oc2ccc(C3CC(c4ccc([N+](=O)[O-])cc4)=NN3C(N)=S)cc2)ccn1 (configuration not stated)
IC50 [1]: > 50 µM
IC50 [2]: > 50 µM
IC50 [4]: > 50 µM

SMILES: CNC(=O)c1cc(Oc2ccc(C3=NN(C(N)=S)C(c4ccc(Cl)cc4)C3)cc2)ccn1 (configuration not stated)
IC50 [1]: > 50 µM
IC50 [2]: > 50 µM
IC50 [4]: > 50 µM

SMILES: CNC(=O)c1cc(Oc2ccc(C3=NNC(c4ccc(F)cc4)C3)cc2)ccn1 (configuration not stated)
IC50 [1]: 15.1 µM
IC50 [2]: 5.28 µM
IC50 [3]: 9.48 µM
IC50 [4]: 6.77 µM

IC50 [5]: > 50 µM
IC50 [6]: > 50 µM
SMILES: CNC(=O)c1cc(Oc2ccc(C3=NNC(c4ccc(OC)cc4)C3)cc2)ccn1 (configuration not stated)
IC50 [1]: 13.1 µM
IC50 [2]: 9.64 µM
IC50 [3]: 11 µM
IC50 [4]: 7.74 µM

IC50 [5]: > 50 µM
IC50 [6]: > 50 µM
SMILES: CNC(=O)c1cc(Oc2ccc(C3CC(c4ccc([N+](=O)[O-])cc4)=NN3)cc2)ccn1 (configuration not stated)
IC50 [2]: 28.9 µM
IC50 [3]: 8.03 µM

SMILES: CNC(=O)c1cc(Oc2ccc(C3=NNC(c4cccc([N+](=O)[O-])c4)C3)cc2)ccn1 (configuration not stated)
IC50 [2]: 26.5 µM
IC50 [3]: 35.4 µM

SMILES: CNC(=O)c1cc(Oc2ccc(C3=NN(C(N)=S)C(c4ccc(C#N)cc4)C3)cc2)ccn1 (configuration not stated)
IC50 [1]: > 50 µM
IC50 [2]: > 50 µM
IC50 [4]: > 50 µM

SMILES: CNC(=O)c1cc(Oc2ccc(C3=NNC(c4cc(OC)c(OC)c(OC)c4)C3)cc2)ccn1 (configuration not stated)
IC50 [1]: 37.1 µM
IC50 [2]: 24.3 µM
IC50 [4]: 28.3 µM

SMILES: CNC(=O)c1cc(Oc2ccc(C3=NN(C(N)=S)C(c4cccc([N+](=O)[O-])c4)C3)cc2)ccn1 (configuration not stated)
IC50 [1]: > 50 µM
IC50 [2]: > 50 µM
IC50 [4]: > 50 µM

SMILES: CNC(=O)c1cc(Oc2ccc(C3CC(c4ccc(Br)cc4)=NN3)cc2)ccn1 (configuration not stated)
IC50 [2]: 16.9 µM
IC50 [3]: 15.3 µM

SMILES: CNC(=O)c1cc(Oc2ccc(C3=NN(C(N)=S)C(c4ccc(F)cc4)C3)cc2)ccn1 (configuration not stated)
IC50 [1]: 19.4 µM
IC50 [2]: > 50 µM
IC50 [4]: > 50 µM

IC50 [5]: 2.3 µM
IC50 [6]: 3.9 µM
SMILES: CNC(=O)c1cc(Oc2ccc(C3=NNC(c4ccccc4)C3)cc2)ccn1 (configuration not stated)
IC50 [1]: 8.6 µM
IC50 [2]: 1.5 µM
IC50 [3]: 1.24 µM
IC50 [4]: 4.52 µM

SMILES: CNC(=O)c1cc(Oc2ccc(C3=NN(C(N)=S)C(c4cccc(Cl)c4Cl)C3)cc2)ccn1 (configuration not stated)
IC50 [1]: > 50 µM
IC50 [2]: 1.89 µM
IC50 [4]: 15.9 µM

SMILES: CNC(=O)c1cc(Oc2ccc(C3=NNC(c4ccc(Br)cc4)C3)cc2)ccn1 (configuration not stated)
IC50 [1]: 21 µM
IC50 [2]: 57.6 µM
IC50 [4]: > 50 µM
